Assay results of several laboratories.
Each line is one published result; the experiments were not run side by side.
MAOA: Amine oxidase [flavin-containing] A (MAOA, Homo sapiens, UniProt P21397)
PRMT3: Protein arginine N-methyltransferase 3 (PRMT3, Homo sapiens, UniProt O60678)
Rps6ka1: Ribosomal protein S6 kinase alpha-1 (Rps6ka1, Rattus norvegicus, UniProt Q63531)
LDHA: L-lactate dehydrogenase A chain (LDHA, Homo sapiens, UniProt P00338)
ADRA1A: Alpha-1A adrenergic receptor (ADRA1A, Homo sapiens, UniProt P35348)
Tspo: Translocator protein (Tspo, Rattus norvegicus, UniProt P16257)

O=C(Nc1ccc([N+](=O)[O-])cc1[N+](=O)[O-])c1ccccc1O
inhibition (MAOA; enzyme activity, inhibitor; 1 µM, 20 min): 49%

N=C(NCCCSC[C@H]1O[C@@H](n2cnc3c(NCCCc4ccccc4)ncnc32)[C@H](O)[C@@H]1O)NC1CC1
inhibition (PRMT3; enzyme activity, inhibitor, fluorescence; 10 µM): -8.93%

O=C(Nc1ccc([N+](=O)[O-])cc1Cl)c1ccc2ccccc2c1
inhibition (MAOA; enzyme activity, inhibitor; 1 µM, 20 min): 11%

Cc1ccc(Nc2nccc(N(C)c3ccc4c(C)n(C)nc4c3)n2)cc1S(N)(=O)=O
inhibition (Rps6ka1; enzyme activity, inhibitor; 10 µM): 41%

COC(=O)CN=c1scc(-c2ccccc2)n1-c1ccc(OC)cc1
inhibition (LDHA; enzyme activity, inhibitor, fluorescence; 100 µM, pH 7.2): 49%

COc1ccc(/C=C/C(=O)N2CCc3ccccc3C2)cc1OC
inhibition (MAOA; enzyme activity, inhibitor, fluorescence; 62.5 µM): 11.3%

COc1cc(NC(C)=O)c(Cl)cc1C(=O)Nc1nccs1
inhibition (ADRA1A; cell-free assay; 10 µM): 13.9%

CCCNc1nc2ccccc2n1Cc1ccc(Cl)cc1
inhibition (ADRA1A; ligand displacement; 10 µM): -2.69%

Nc1ncnc2c1ncn2[C@@H]1O[C@H](CSCCNC(=O)NCc2ccccc2)[C@@H](O)[C@H]1O
inhibition (Protein arginine N-methyltransferase 5 (PRMT5, Homo sapiens, UniProt O14744); enzyme activity, inhibitor, radiometric; 10 µM): > 95%

C#CCNC(=N)NCCCSC[C@H]1O[C@@H](n2cnc3c(NCCCc4ccccc4)ncnc32)[C@H](O)[C@@H]1O
inhibition (PRMT3; enzyme activity, inhibitor, fluorescence; 10 µM): 6.56%

N#Cc1cc(Cn2c(N3CCCC3)nc3ccccc32)ccc1F
inhibition (ADRA1A; ligand displacement; 10 µM): -11.7%

CC1=C(C(=O)Nc2ccc([N+](=O)[O-])cc2Cl)Cc2ccccc21
inhibition (MAOA; enzyme activity, inhibitor; 1 µM, 20 min): -3%

O=C1N=C(N2CCCCN2)S/C1=C\c1ccc(F)cc1O
inhibition (Kappa-type opioid receptor (Oprk1, Rattus norvegicus, UniProt P34975); ligand displacement, radioligand; 10 µM): 11%

N#Cc1ccc(NC(=O)c2ccc(Cl)cc2)cc1
inhibition (MAOA; enzyme activity, inhibitor; 1 µM, 20 min): 72%

COC(=O)CN=c1scc(-c2ccccc2)n1-c1ccccc1[N+](=O)[O-]
inhibition (LDHA; enzyme activity, inhibitor, fluorescence; 100 µM, pH 7.2): 53%

N=C(NCCCSC[C@H]1O[C@@H](n2cnc3c(NCCCc4ccccc4)ncnc32)[C@H](O)[C@@H]1O)NCC1CC1
inhibition (PRMT3; enzyme activity, inhibitor, fluorescence; 10 µM): -19.4%

O=C(Nc1ccc(OC(F)(F)F)cc1)c1cc(Cl)ccc1O
inhibition (MAOA; enzyme activity, inhibitor; 1 µM, 20 min): 74%

COC(=O)CN=c1scc(-c2ccccc2)n1-c1ccccc1C
inhibition (LDHA; enzyme activity, inhibitor, fluorescence; 100 µM, pH 7.2): 43%

CCN(CC)c1ccc(C2Nc3ccc(C(=O)c4ccccc4)cc3NC3=C2C(=O)CC(C)(C)C3)cc1 (stereo not drawn)
inhibition (ADRA1A; ligand displacement, radioligand; 10 µM): 17%

CNC(=O)[C@@]12C[C@@H]1[C@@H](n1cnc3c(NC)nc(C#Cc4ccc(Cl)s4)nc31)[C@H](O)[C@@H]2O
inhibition (Tspo; ligand displacement, radioligand; 10 µM): 60 to 70%

N=C(NCCCSC[C@H]1O[C@@H](n2cnc3c(NCCCc4ccccc4)ncnc32)[C@H](O)[C@@H]1O)NCCc1ccccc1
inhibition (PRMT3; enzyme activity, inhibitor, fluorescence; 10 µM): 1.64%

CN1CC(Oc2cnc(C#N)cc2-c2ccn3nc(NC(=O)C4CC4)cc3c2)C1
inhibition (Cyclin-dependent kinase-like 4 (CDKL4, Homo sapiens, UniProt Q5MAI5); enzyme activity, inhibitor; 1 µM): -9%

N=C(NCCCSC[C@H]1O[C@@H](n2cnc3c(NCCCc4ccccc4)ncnc32)[C@H](O)[C@@H]1O)NC1CCC1
inhibition (PRMT3; enzyme activity, inhibitor, fluorescence; 10 µM): -37.6%

COc1cc([N+](=O)[O-])ccc1NC(=O)c1ccc(Cl)cc1
inhibition (MAOA; enzyme activity, inhibitor; 1 µM, 20 min): 2%

CCN(c1cc(C#CCN2CCOCC2)cc(C(=O)NCc2c(C)cc(C)[nH]c2=O)c1C)[C@H]1CC[C@H](N(C)CCOC)CC1
inhibition (PRMT3; enzyme activity, inhibitor; 1 µM): 10%

CNC(=O)c1cc(Oc2ccc(NC(=O)Nc3ccc(Cl)c(C(F)(F)F)c3)cc2)ccn1
inhibition (Rps6ka1; enzyme activity, inhibitor; 0.3 µM): 11%

N#Cc1ccc(NC(=O)c2ccc3c(c2)OCO3)cc1
inhibition (MAOA; enzyme activity, inhibitor; 1 µM, 20 min): 38%

N=C(NCCCO)NCCCSC[C@H]1O[C@@H](n2cnc3c(NCCCc4ccccc4)ncnc32)[C@H](O)[C@@H]1O
inhibition (PRMT3; enzyme activity, inhibitor, fluorescence; 10 µM): 7.1%

COC(=O)CN=c1scc(-c2ccccc2)n1-c1ccccc1
inhibition (LDHA; enzyme activity, inhibitor, fluorescence; 100 µM, pH 7.2): 33%

Oc1cccc(Nc2nc(-c3ccc(F)cc3F)cs2)c1
inhibition (Tspo; ligand displacement, radioligand; 10 µM): 63%

N#Cc1ccc2c(ccn2CCC2CCN(C(=O)OC(C(F)(F)F)C(F)(F)F)CC2)c1
inhibition (Fatty-acid amide hydrolase 1 (Faah, Rattus norvegicus, UniProt P97612); enzyme activity, inhibitor; 10 µM): 45%

O=C(Nc1ccc(C(F)(F)F)cc1)c1cc(Cl)ccc1O
inhibition (MAOA; enzyme activity, inhibitor; 1 µM, 20 min): 82%

N=C(NCCCN)NCCCSC[C@H]1O[C@@H](n2cnc3c(NCCCc4ccccc4)ncnc32)[C@H](O)[C@@H]1O
inhibition (PRMT3; enzyme activity, inhibitor, fluorescence; 10 µM): 1.09%

COc1ccc2c(c1)[C@H](NCCC(C)C)C[C@H]2c1ccc(Cl)c(Cl)c1 (relative stereo)
inhibition (Glutathione reductase, mitochondrial (GSR, Homo sapiens, UniProt P00390); enzyme activity, inhibitor; 25 µM): < 12%

CC[C@H](C)[C@H](NC(=O)[C@H](CCC(N)=O)NC(=O)[C@H](CC(C)C)NC(=O)[C@H](CCSC)NC(=O)[C@H](CCCCN)NC(=O)[C@H](CO)NC(=O)[C@H](CO)NC(=O)[C@H](CCSC)NC(=O)[C@H](CC(C)C)NC(=O)[C@H](CC(N)=O)NC(=O)[C@@H](NC(=O)[C@@H](NC(=O)[C@H](CO)NC(=O)[C@H](CC(C)C)NC(=O)[C@H](CS)NC(=O)[C@H](CCCNC(=N)N)NC(=O)[C@H](CC(=O)O)NC(=O)[C@H](Cc1c[nH]c2ccccc12)NC(=O)[C@H](Cc1ccccc1)NC(=O)[C@H](C)NC(=O)[C@H](CCC(=O)O)NC(=O)[C@@H](N)CCCCN)C(C)C)[C@@H](C)CC)C(=O)N[C@@H](CC(N)=O)C(=O)N[C@@H](C)C(=O)O
inhibition (Cyclin-dependent kinase 5, with p25 (CDK5, Homo sapiens, UniProt Q00535); enzyme activity, inhibitor, radiometric; 500 µM): 72%

O=C(c1ccc(Cl)cc1)N(Cc1ccccc1)C1CCCCC1
inhibition (Vasoactive intestinal polypeptide receptor 1 (VIPR1, Homo sapiens, UniProt P32241); cell-free assay; 10 µM): -0.7%
